This passage reports IC50 and inhibition results from ChEMBL document CHEMBL1147467, “Design and synthesis of oxadiazolidinediones as inhibitors of plasminogen activator inhibitor-1” (Bioorg Med Chem Lett, 2004).

Experiment [1] deals with T1, Plasminogen activator inhibitor 1 (Homo sapiens, UniProt P05121). In words: Inhibitory activity against plasminogen activator inhibitor-1.
Experiment [2] deals with T1, Plasminogen activator inhibitor 1. In words: In vitro concentration required for inhibition of tissue type plasminogen activator by plasminogen activator inhibitor-1 at concentration 25 um. An outline of the steps: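 Recombinant human PAI-1 (140 nM) preincubated 1 h at room temperature with compound (1-100 µM final, ≤0.2% DMSO) in pH 6.6 buffer. Recombinant human tPA (70 nM; PAI-1:tPA 2:1) then added for 30 min, followed by the chromogenic tPA substrate Spectrozyme-tPA, with A405 read at 0 and 60 min.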
Target sequence in this assay (P05121 whole entry): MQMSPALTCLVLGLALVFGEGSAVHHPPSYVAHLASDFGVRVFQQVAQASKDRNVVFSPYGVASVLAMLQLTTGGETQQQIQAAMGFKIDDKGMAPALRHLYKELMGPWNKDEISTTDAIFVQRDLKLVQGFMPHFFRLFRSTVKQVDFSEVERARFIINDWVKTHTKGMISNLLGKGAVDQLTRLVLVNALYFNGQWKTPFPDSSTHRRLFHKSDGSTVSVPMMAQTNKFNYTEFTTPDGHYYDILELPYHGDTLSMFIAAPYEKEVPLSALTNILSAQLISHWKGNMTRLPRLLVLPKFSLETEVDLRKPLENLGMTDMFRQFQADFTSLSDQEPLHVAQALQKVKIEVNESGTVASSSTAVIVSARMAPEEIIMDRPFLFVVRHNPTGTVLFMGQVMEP

The target is the same in experiment [3]. Briefly: In vitro inhibition of plasminogen activator inhibitor-1 at concentration 25 um.
Target sequence in this assay (P05121 whole entry, looked up): as the sequence (P05121 whole entry) above

What is called IC50 is the concentration at which inhibition is half-maximal. Read a low IC50 as greater potency in that assay. Compound `O=c1[nH]c(=O)n(C/C=C/c2ccc(OCc3cc(C(F)(F)F)cc(C(F)(F)F)c3)cc2)o1` returned an IC50 in experiment [1] of 14.9 µM. In turn, `C/C(=C/Cn1oc(=O)[nH]c1=O)c1cccc(COc2cc(C(F)(F)F)cc(C(F)(F)F)c2)c1` displayed an IC50 in experiment [2] of 7.2 µM. Compound `O=c1[nH]c(=O)n(C(CCc2ccc(OCc3cccc(Cl)c3)cc2)c2ccccc2)o1` (centres undefined) showed an IC50 in experiment [1] of 0.68 µM. Regarding `C/C(=C\Cn1oc(=O)[nH]c1=O)c1cccc(OCc2cc(C(F)(F)F)cc(C(F)(F)F)c2)c1`, the IC50 in experiment [2] turned out to be 9.4 µM. `CC/C(=C\Cn1oc(=O)[nH]c1=O)c1ccc(OCc2cc(C(F)(F)F)cc(C(F)(F)F)c2)cc1`: the IC50 in experiment [1] is 9 µM. Consider `C/C(=C\Cn1oc(=O)[nH]c1=O)c1cccc(COc2cc(C(F)(F)F)cc(C(F)(F)F)c2)c1`, for which the IC50 in experiment [2] amounted to 5.29 µM.

`CCCC/C(=C\Cn1oc(=O)[nH]c1=O)c1cccc(Oc2cc(Cl)cc(Cl)c2)c1` had an IC50 in experiment [1] of 1.9 µM. On to `O=c1[nH]c(=O)n(C/C=C/c2cc(OCc3ccc(Cl)cc3)cc(OCc3ccc(Cl)cc3)c2)o1`, for which, in experiment [2], inhibition was half-maximal at 2.1 µM (IC50). As to `COc1cc(/C=C/Cn2oc(=O)[nH]c2=O)ccc1OCc1ccc(Cl)c(Cl)c1`, in experiment [2], the IC50 came out at 3.22 µM.

Take `CC(/C=C/c1ccc(OCc2ccc(Cl)c(Cl)c2)cc1)n1oc(=O)[nH]c1=O` (centres undefined): inhibition in experiment [1] was half-maximal at 6.1 µM (IC50).

`O=c1[nH]c(=O)n(C/C=C/c2cc(OCc3ccc(C(F)(F)F)cc3)cc(OCc3ccc(C(F)(F)F)cc3)c2)o1` yielded an IC50 in experiment [2] of 2.5 µM. The inhibition is the relative decrease from the control value, in per cent. High values mean strong suppression, low ones little suppression. For the compound `C/C(=C\Cn1oc(=O)[nH]c1=O)c1cccc(OCc2cccc(C)c2)c1`, in experiment [3], the inhibition turned out to be 37%. Regarding `CC(/C=C/c1ccc(OCc2cccc(C(F)(F)F)c2)cc1)n1oc(=O)[nH]c1=O` (centres undefined), the IC50 in experiment [1] turned out to be 5.8 µM. `C/C(=C\Cn1oc(=O)[nH]c1=O)c1cccc(OCc2ccccc2-c2ccccc2)c1` came in with an IC50 in experiment [2] of 2.3 µM. `C/C(=C\Cn1oc(=O)[nH]c1=O)c1cccc(OCc2ccccn2)c1`: in experiment [2], it took 24 µM to reach half-maximal inhibition (IC50). `C/C(=C\Cn1oc(=O)[nH]c1=O)c1cccc(OCc2ccccc2)c1`: the inhibition in experiment [3] was 24%. Compound `O=c1[nH]c(=O)n(C(CCc2ccc(OCc3cc(C(F)(F)F)cc(C(F)(F)F)c3)cc2)c2ccccc2)o1` (centres undefined) returned an IC50 in experiment [1] of 0.39 µM. On the same count and under the same terms, to `CCCCC(CCn1oc(=O)[nH]c1=O)c1cccc(Oc2cccc(C)c2)c1` (centres undefined) belongs 2.2 µM.

For the compound `O=c1[nH]c(=O)n(C/C=C/c2cc(OCc3ccc(Cl)c(Cl)c3)ccc2Cl)o1`, in experiment [2], half-maximal inhibition (IC50) required 3.8 µM.
